The values below come from PubChem BioAssay AID1665 (Sanford-Burnham Center for Chemical Genomics, 2009).

Structures are written as SMILES. The whole screen tested about 190,000 compounds, of which about 590 (0.31%) were called active. This is one part of a sample in which actives are shown more often than they occur.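 Rule for the calls: active = nuclear translocation activity above 50% at 5 µM, with a well cell count of 50 or more; inconclusive = wells under 50 cells across six images, flagged as toxic; inactive = the rest.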

A short description of the test: modulators of beta-catenin nuclear translocation, primary screen, imaging, HeLa cells, immunofluorescence, high-content (AID 1665).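 For nuclear translocation activity: plate controls were DMSO negative control for no effect and GSK-3 inhibitor IX positive control for full effect.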 To be noted: at 5 µM; cell count: measured here: cell count, cytotoxicity flag; nuclear translocation activity: stronger effect = higher value. Summed up:
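Test system: HeLa cells, endogenous beta-catenin; Compound: single 5 µM dose plus 0.02–20 µM confirmation series; Times: compound exposure 24 h at 37°C; Signal: fluorescence imaging of beta-catenin antibody stain plus DAPI; Read-out: % activation, nuclear-to-cytoplasmic median beta-catenin signal ratio per cell.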
Turning to `Cc1ccc(/C=N/NC(=S)NC2CCCCC2)o1`, the cell count came out at 1310 cells and the nuclear translocation activity was -0.8% (inactive).
The like results for `O=C(COC(=O)c1cc(S(=O)(=O)N2CCCCC2)ccc1Cl)NCc1ccco1` were, in that order, 1080 cells and -1.5% (inactive).
The like results for `Cc1nnc2n1N=C(c1ccc3c(c1)NC(=O)CO3)CS2` were, in that order, 1300 cells and -0.7% (inactive).
The like results for `Cc1cc(F)ccc1NC(=O)C(C)n1c2ccccc2c2nc(=O)cc(C)n21` (stereo unspecified) were, in that order, 1290 cells and -0.2% (inactive).
Turning to `CCCCCCCCCCCCN1C(=O)CSC1c1cccnc1` (stereo unspecified), the cell count was found to be 1170 cells and the nuclear translocation activity was -0.9% (inactive).
Taken in the same sequence, the figures for `CSc1ccc(/C=N\NC(=O)COc2ccc(Cl)cc2Br)cc1` were 812 cells and -1.4% (inactive).
Taken in the same sequence, the figures for `Cc1cnc(NC(=O)CSc2nnc(-c3ccc(Cl)cc3Cl)n2N)s1` were 1100 cells and -0.9% (inactive).
Taken in the same sequence, the figures for `O=C(NCc1ccco1)C1CCCN1S(=O)(=O)c1ccccc1C(F)(F)F` (stereo unspecified) were 1300 cells and -0.6% (inactive).
Regarding `C/C(=N\NC(=O)c1cccnc1)c1ccc(-c2ccccc2)cc1`, the cell count was found to be 1160 cells and the nuclear translocation activity was -0.7% (inactive).
Taken in the same sequence, the figures for `Cc1cc(C(=O)NNS(=O)(=O)c2ccccc2C(F)(F)F)nn1C(C)(C)C` were 1120 cells and -2.9% (inactive).
For `Cc1cc(=O)[nH]c(S)c1C#N`, the cell count is 1290 cells and the nuclear translocation activity is -0.9% (inactive).
The like results for `COc1cc(OC)cc(/C(N)=N/O)c1` were, in that order, 1310 cells and 0.5% (inactive).
Taken in the same sequence, the figures for `CCc1cccc(CC)c1NC(=S)Nc1ccc2cn[nH]c2c1` were 1270 cells and 0.8% (inactive).
Taken in the same sequence, the figures for `CCOc1ccccc1NC(=O)CCc1ccc(C)o1` were 1160 cells and -2% (inactive).
As for `COc1ccc(-c2nn(C)c(=O)c3ccccc23)cc1CNC(=O)C1CCCCC1`, the cell count was 1350 cells and the nuclear translocation activity was 0.1% (inactive).
In the case of `COC(=O)c1cn(C(=O)c2ccc(Cl)cc2)c2ccccc12`, the cell count was determined as 1100 cells and the nuclear translocation activity was -1.4% (inactive).
Taken in the same sequence, the figures for `C/C(=N/NC(=O)CN1CCN(S(=O)(=O)c2ccc(Br)cc2)CC1)c1ccncc1` were 1320 cells and -0.5% (inactive).
For `CCOc1cc(/C=C(\C#N)c2nc(-c3cccs3)c(NC(C)=O)s2)ccc1O`, the cell count was 77 cells and the nuclear translocation activity is 68.9% (active).
Taken in the same sequence, the figures for `Cc1cc(=O)oc2cc(OCCC[n+]3ccccc3)ccc12` were 1370 cells and -1% (inactive).
Regarding `COc1ccc(NC2=CC(=S)NC(C)(C)C2)cc1`, the cell count is 1130 cells and the nuclear translocation activity is -1.8% (inactive).
Taken in the same sequence, the figures for `COC(=O)c1c(C)oc(C)c1S(=O)(=O)Nc1ccc(C(C)C)cc1` were 1320 cells and -1.4% (inactive).
The like results for `Cc1cc(C(=O)N/N=C/c2ccccc2[N+](=O)[O-])c(C)o1` were, in that order, 1070 cells and -0.2% (inactive).
Taken in the same sequence, the figures for `COc1ccc(-n2nnnc2-c2nc3ccccc3s2)cc1` were 953 cells and 0.1% (inactive).
On to `CCS(=O)(=O)c1cc([N+](=O)[O-])c(Sc2ccccc2N)s1`, for which the cell count was 1180 cells and the nuclear translocation activity is -2.4% (inactive).
On to `Cc1ccc(-c2nc3ccccc3[nH]c2=O)cc1`, for which the cell count worked out at 1310 cells and the nuclear translocation activity was 2.5% (inactive).
Taken in the same sequence, the figures for `C=CCNC(=S)N1CCc2[nH]c3ccccc3c2C1` were 1340 cells and 0.9% (inactive).
The like results for `CC(C)(C)NC(=O)/C(=C/c1cccnc1)NC(=O)c1ccco1` were, in that order, 1310 cells and -0.7% (inactive).
Taken in the same sequence, the figures for `CC[C@]1(O)C[C@@H]2CN(CCc3c([nH]c4ccccc34)[C@@](C(=O)OC)(c3cc4c(cc3OC)N(C)[C@H]3[C@@](O)(C(=O)OC)[C@H](OC(C)=O)[C@]5(CC)C=CCN6CC[C@]43[C@@H]65)C2)C1` were 560 cells and -2% (inactive).
Regarding `CC(=O)NC(=S)Nc1ccc(NC(=S)NC(=O)c2ccc([N+](=O)[O-])cc2)cc1`, the cell count was 1350 cells and the nuclear translocation activity was -0.9% (inactive).
The like results for `Cc1noc(C)c1C(=O)OCC(=O)N1CCN(S(=O)(=O)c2ccc3ccccc3c2)CC1` were, in that order, 1300 cells and 0.1% (inactive).
The like results for `O=C(NCCc1c[nH]c2ccc(Cl)cc12)c1ccc([N+](=O)[O-])cc1` were, in that order, 1380 cells and 1.3% (inactive).
Taken in the same sequence, the figures for `COCCNC(=S)N1CCN(C)CC1` were 1380 cells and -0.3% (inactive).
`CC(/C=C/C1(O)C(C)CC(=O)CC1(C)C)OC1OC(CO)C(O)C(O)C1O` (stereo unspecified): the cell count amounted to 1080 cells and the nuclear translocation activity is -3% (inactive).
Turning to `COc1ccc2nc(Nc3nc4ccc(NC(C)=O)cc4s3)sc2c1`, the cell count is 875 cells and the nuclear translocation activity was 2.8% (inactive).
The like results for `Cc1nc(-c2nnc(SCC(=O)Nc3cc(C(F)(F)F)cc(C(F)(F)F)c3)n2C)cs1` were, in that order, 1370 cells and -0.7% (inactive).
Taken in the same sequence, the figures for `O=C(NNC(=S)Nc1ccc(F)cc1)[C@H]1C[C@@H]1c1ccccc1` were 1360 cells and -0.2% (inactive).
Taken in the same sequence, the figures for `Nc1ccc(C(=O)OCC(=O)NC2CCS(=O)(=O)C2)cc1[N+](=O)[O-]` (stereo unspecified) were 1260 cells and -3.1% (inactive).
For `Cc1cccc(N(C)C(=O)c2cc3c(=O)[nH]c4ccc(C)cc4c3s2)c1`, the cell count stood at 369 cells and the nuclear translocation activity was 61.3% (active).
Regarding `COc1ccc(-c2cc(C(=O)NCc3ccco3)no2)cc1OC`, the cell count was determined as 1220 cells and the nuclear translocation activity is -1.7% (inactive).
Taken in the same sequence, the figures for `CCc1nc2sc3c(Cl)ncnc3c2c2c1CCCC2` were 1350 cells and -1.6% (inactive).
As to `O=C(Cn1cnc2cc([N+](=O)[O-])ccc2c1=O)NC(=O)NCc1ccccc1`, the cell count came out at 1320 cells and the nuclear translocation activity was -2.1% (inactive).
Taken in the same sequence, the figures for `CCOc1ccc(/C(O)=C2\C(=O)C(=O)N(c3ccc(OC)cc3)C2c2ccccc2[N+](=O)[O-])cc1` (stereo unspecified) were 1260 cells and -0.5% (inactive).
Taken in the same sequence, the figures for `COc1ccc(C(=O)NN(C)c2nc(-c3ccccc3)cc(C)c2S(C)(=O)=O)cc1` were 1220 cells and -2.1% (inactive).
In the case of `CC[C@]1(O)CC2CN(CCc3c([nH]c4ccccc34)[C@@](C(=O)OC)(c3cc4c(cc3OC)N(C=O)[C@H]3[C@@](O)(C(=O)OC)[C@H](OC(C)=O)[C@]5(CC)C=CCN6CC[C@]43[C@@H]65)C2)C1` (stereo partly specified), the cell count is 617 cells and the nuclear translocation activity was 62.5% (active).
The like results for `Cc1cc2c(cc1C)N(Cc1ccccc1)C1=NCCCN12` were, in that order, 1210 cells and -0.7% (inactive).
For the molecule `COc1ccc(CCN2C(=O)CC(N3CCC(C(N)=O)CC3)C2=O)cc1OC` (stereo unspecified), the cell count worked out at 1240 cells and the nuclear translocation activity is 0.6% (inactive).
The like results for `Cc1ccc2c(C)c(C(=O)N3CCC(N4CCC(C(=O)NC5CC5)CC4)CC3)oc2c1` were, in that order, 1360 cells and 1.4% (inactive).
The like results for `COC(OC)c1ccnc(SCc2ccccc2Cl)n1` were, in that order, 1270 cells and -2.6% (inactive).
The like results for `Cc1cc(C)n(-c2nc(C(F)(F)F)nc3ccccc23)n1` were, in that order, 998 cells and 0% (inactive).
As to `Cc1ccccc1-c1nc(C#N)c(NCc2ccco2)o1`, the cell count was found to be 1080 cells and the nuclear translocation activity was -3.1% (inactive).
Taken in the same sequence, the figures for `CC(=O)NC1=NN(C(C)=O)C(C)(c2ccc(Cl)s2)S1` (stereo unspecified) were 101 cells and 68.6% (active).
Take `Cc1ccc(CCC(=O)Nc2ncc(Cc3cc(Cl)ccc3Cl)s2)o1`: the cell count turned out to be 142 cells and the nuclear translocation activity is 73.2% (active).
Taken in the same sequence, the figures for `O=C(Nc1cccnc1Oc1ncnc2cc(Cl)ccc12)c1ccc(F)cc1` were 1330 cells and -0.5% (inactive).
Taken in the same sequence, the figures for `Cc1ccc(C)c2[nH]c(=O)c(CN(Cc3cccnc3)C(=S)NCc3ccco3)cc12` were 1320 cells and -1.9% (inactive).
The like results for `COc1ccc(C2=NOC(C(=O)NCc3ccco3)C2)cc1OC` (stereo unspecified) were, in that order, 701 cells and 166% (active).
Turning to `COC(=O)CNc1nc(Cl)nc(N2CCC(C)CC2)n1`, the cell count was 1320 cells and the nuclear translocation activity was -0.1% (inactive).
The like results for `Cc1onc(NC(=O)c2ccc([N+](=O)[O-])o2)c1Br` were, in that order, 1260 cells and 5.1% (inactive).
The like results for `C[C@@H](NC(=O)OC(C)(C)C)c1nnc(S(=O)(=O)Cc2ccccc2)o1` were, in that order, 1360 cells and -0.8% (inactive).
As for `O=C(O)C1CCN(C(=O)c2cc(F)cc3c2OCOC3)CC1`, the cell count worked out at 1200 cells and the nuclear translocation activity was -2.6% (inactive).
Consider `Cc1ccc(S(=O)(=O)N2CCCC2CO)cc1` (stereo unspecified), for which the cell count came to 831 cells and the nuclear translocation activity was -0.4% (inactive).
Consider `Cc1ccccc1N1CCN(CCCOc2ccc3c(C)cc(=O)oc3c2)CC1`, for which the cell count was determined as 1030 cells and the nuclear translocation activity is 1.9% (inactive).
The like results for `Nc1ccc2nn(-c3ccc(Cl)cc3)nc2c1` were, in that order, 1360 cells and 1% (inactive).
The like results for `Nc1nonc1-c1nc2ccccc2n1CCC(=O)O` were, in that order, 899 cells and -2% (inactive).
Taken in the same sequence, the figures for `CCC1=NN2C(=N)/C(=C/c3cc(C)n(-c4ccccc4)c3C)C(=O)N=C2S1` were 1350 cells and -0.8% (inactive).
As to `CN(NC(=O)c1ccccc1)c1nc2ccccc2nc1C(F)(F)F`, the cell count amounted to 965 cells and the nuclear translocation activity was 6.3% (inactive).
On to `Nc1nonc1-c1nc2ccccc2n1Cc1ccc(F)cc1`, for which the cell count was found to be 778 cells and the nuclear translocation activity was -0.5% (inactive).
Taken in the same sequence, the figures for `O=[N+]([O-])/C=C1\CCCCCN1` were 1320 cells and 0% (inactive).
Taken in the same sequence, the figures for `Cc1ccc(N2NC(=O)/C(=C/C=C/c3ccco3)C2=O)cc1C` were 1100 cells and 1.3% (inactive).
The like results for `COC(=O)c1sccc1NN1C(=O)c2ccccc2C1=O` were, in that order, 1180 cells and -1.9% (inactive).
Regarding `CC12C(=O)N(c3ccccc3)C(=O)C1C(c1ccccc1)N1CCCN12` (stereo unspecified), the cell count was determined as 1080 cells and the nuclear translocation activity is -5.7% (inactive).
Taken in the same sequence, the figures for `CCOC(=O)Cc1cc(=O)[nH]c(/N=C(\N)Nc2ccc(OC)cc2)n1` were 1300 cells and -0.7% (inactive).
The like results for `CSc1nc(N(C)NC(=O)c2cccc(C)c2)c2ccccc2n1` were, in that order, 751 cells and 97.3% (active).
Turning to `COc1ccc(CNC(=O)C2CC(c3ccc(C(F)(F)F)cc3)=NO2)cc1` (stereo unspecified), the cell count stood at 1110 cells and the nuclear translocation activity was 2.2% (inactive).
Taken in the same sequence, the figures for `Cc1[nH]n(-c2ccccc2)c(=O)c1N=Nc1ccccc1C(=O)N1CCCCC1` were 1360 cells and 0.5% (inactive).
Take `CCOC(=O)C1CCN(c2c(Nc3cc(C)cc(C)c3)c(=O)c2=O)CC1`: the cell count stood at 1340 cells and the nuclear translocation activity was 0.9% (inactive).
The like results for `CC(C)Cc1ccc(C(C)C(=N)N)cc1` (stereo unspecified) were, in that order, 1310 cells and 1.1% (inactive).
Taken in the same sequence, the figures for `Cc1ccc(N=C2NC(=O)/C(=C/C=C/c3ccco3)S2)cc1C` were 321 cells and 58.6% (active).
With `c1csc(-c2nnc(COc3ncnc4sccc34)o2)c1`, the cell count turned out to be 1250 cells and the nuclear translocation activity is 2.6% (inactive).
Taken in the same sequence, the figures for `O=C(O)/C=C/c1ccc2c(c1)OCCO2` were 1430 cells and -1.2% (inactive).
Take `O=C(NC1=NCCS1)c1ccc(Cl)s1`: the cell count is 998 cells and the nuclear translocation activity is 1.4% (inactive).
Taken in the same sequence, the figures for `Cc1ccc(/C=N/NC(=O)COc2ccccc2-c2ccccc2)cc1` were 162 cells and 107% (active).
Taken in the same sequence, the figures for `Cc1cc(C(=O)NCCc2ccc(Cl)cc2)n(-c2ccccc2)n1` were 1320 cells and -0.3% (inactive).
Taken in the same sequence, the figures for `O=C(NCCN1CCN(Cc2ccccc2)CC1)c1cc2c(=O)[nH]c3ccccc3c2s1` were 1180 cells and -3.9% (inactive).
